From ChEMBL document CHEMBL1268956, “3-Urea-1-(phenylmethyl)-pyridones as novel, potent, and selective EP3 receptor antagonists” (Bioorg Med Chem Lett, 2010)

Legend:
[1] = target: T1, Thromboxane A2 receptor (Homo sapiens, UniProt P21731); assay: Displacement of radioligand from human TP receptor
T1 sequence (P21731 whole entry): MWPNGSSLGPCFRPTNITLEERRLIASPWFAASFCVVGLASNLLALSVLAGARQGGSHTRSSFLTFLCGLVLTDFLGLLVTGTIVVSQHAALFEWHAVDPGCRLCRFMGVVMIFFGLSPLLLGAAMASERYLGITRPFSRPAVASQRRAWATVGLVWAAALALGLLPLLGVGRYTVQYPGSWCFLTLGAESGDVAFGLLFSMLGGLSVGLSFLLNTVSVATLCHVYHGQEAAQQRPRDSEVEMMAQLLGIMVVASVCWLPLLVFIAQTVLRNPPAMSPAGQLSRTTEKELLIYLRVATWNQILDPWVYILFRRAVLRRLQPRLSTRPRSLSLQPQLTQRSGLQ

[2] = target: Prostaglandin E2 receptor EP2 subtype (Homo sapiens, UniProt P43116); assay: Displacement of radioligand from human EP2 receptor
Sequence of Prostaglandin E2 receptor EP2 subtype (P43116 whole entry): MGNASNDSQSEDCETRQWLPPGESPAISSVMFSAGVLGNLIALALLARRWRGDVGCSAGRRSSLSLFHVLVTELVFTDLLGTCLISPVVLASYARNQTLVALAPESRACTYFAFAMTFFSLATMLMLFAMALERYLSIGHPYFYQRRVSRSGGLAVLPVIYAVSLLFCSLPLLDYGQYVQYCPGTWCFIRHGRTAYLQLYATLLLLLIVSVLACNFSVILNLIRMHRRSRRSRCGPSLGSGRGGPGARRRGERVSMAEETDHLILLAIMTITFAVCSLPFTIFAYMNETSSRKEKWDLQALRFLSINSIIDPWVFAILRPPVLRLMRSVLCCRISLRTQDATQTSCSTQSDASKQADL

[3] = target: Prostaglandin G/H synthase 1 (Homo sapiens, UniProt P23219); assay: Inhibition of human COX1 in human whole blood by ELISA; format: tissue-based
Sequence of Prostaglandin G/H synthase 1 (P23219 whole entry): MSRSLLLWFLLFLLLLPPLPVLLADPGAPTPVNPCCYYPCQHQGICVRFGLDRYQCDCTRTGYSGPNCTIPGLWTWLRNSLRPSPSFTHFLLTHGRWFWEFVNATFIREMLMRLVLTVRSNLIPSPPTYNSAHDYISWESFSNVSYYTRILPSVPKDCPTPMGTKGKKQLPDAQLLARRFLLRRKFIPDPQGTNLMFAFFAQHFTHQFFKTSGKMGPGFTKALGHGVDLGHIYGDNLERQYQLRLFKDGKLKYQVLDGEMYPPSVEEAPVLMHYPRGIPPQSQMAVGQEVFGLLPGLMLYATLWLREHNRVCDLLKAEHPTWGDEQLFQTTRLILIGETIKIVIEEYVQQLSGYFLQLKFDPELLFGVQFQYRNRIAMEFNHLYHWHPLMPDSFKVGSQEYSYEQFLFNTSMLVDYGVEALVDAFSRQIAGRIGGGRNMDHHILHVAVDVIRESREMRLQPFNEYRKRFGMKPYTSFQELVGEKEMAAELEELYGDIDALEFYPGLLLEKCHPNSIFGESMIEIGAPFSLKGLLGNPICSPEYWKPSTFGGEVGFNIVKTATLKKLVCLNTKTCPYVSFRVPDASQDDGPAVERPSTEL
Method in brief: (§1)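 Human whole blood; COX1 and COX2 inhibition read out in ELISA format.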

[4] = target: T2, Prostaglandin G/H synthase 2 (Homo sapiens, UniProt P35354); assay: Inhibition of human COX2 in human whole blood by ELISA; format: tissue-based; method in brief: as §1
T2 sequence (P35354 whole entry): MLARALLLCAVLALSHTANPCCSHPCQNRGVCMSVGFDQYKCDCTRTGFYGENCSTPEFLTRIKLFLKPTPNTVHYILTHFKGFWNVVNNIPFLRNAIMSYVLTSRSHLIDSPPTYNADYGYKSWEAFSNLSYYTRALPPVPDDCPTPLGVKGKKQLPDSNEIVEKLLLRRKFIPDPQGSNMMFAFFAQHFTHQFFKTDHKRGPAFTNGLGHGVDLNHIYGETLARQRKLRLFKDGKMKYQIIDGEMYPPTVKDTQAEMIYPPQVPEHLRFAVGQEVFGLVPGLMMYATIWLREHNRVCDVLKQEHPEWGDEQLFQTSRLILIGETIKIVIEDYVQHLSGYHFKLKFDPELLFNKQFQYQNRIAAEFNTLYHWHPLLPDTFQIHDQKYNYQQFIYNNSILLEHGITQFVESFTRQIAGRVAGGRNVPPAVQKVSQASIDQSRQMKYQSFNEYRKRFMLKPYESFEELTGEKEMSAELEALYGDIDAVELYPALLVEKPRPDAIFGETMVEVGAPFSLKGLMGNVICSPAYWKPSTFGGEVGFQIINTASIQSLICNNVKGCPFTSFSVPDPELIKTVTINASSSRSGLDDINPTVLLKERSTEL

[5] = target: T3, Prostaglandin E2 receptor EP3 subtype (Homo sapiens, UniProt P43115); assay: Antagonist activity at human EP3 receptor expressed in human U2OS cells assessed as inhibition of PGE2-induced intracellular calcium mobilization by FLIPR assay; format: functional, cell-based
T3 sequence (P43115 whole entry): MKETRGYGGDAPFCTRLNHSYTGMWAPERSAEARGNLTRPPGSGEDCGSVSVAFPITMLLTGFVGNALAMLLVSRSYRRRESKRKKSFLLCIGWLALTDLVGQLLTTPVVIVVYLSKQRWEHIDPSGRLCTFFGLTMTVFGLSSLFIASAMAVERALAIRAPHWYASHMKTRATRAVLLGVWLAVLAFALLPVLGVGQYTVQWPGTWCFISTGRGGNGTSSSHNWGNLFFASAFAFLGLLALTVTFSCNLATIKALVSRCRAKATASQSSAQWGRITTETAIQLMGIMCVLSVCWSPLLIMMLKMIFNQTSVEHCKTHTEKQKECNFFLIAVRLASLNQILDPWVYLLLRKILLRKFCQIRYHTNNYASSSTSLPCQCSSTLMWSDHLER

[6] = target: Prostaglandin F2-alpha receptor (Homo sapiens, UniProt P43088); assay: Displacement of radioligand from human FP receptor
Sequence of Prostaglandin F2-alpha receptor (P43088 whole entry): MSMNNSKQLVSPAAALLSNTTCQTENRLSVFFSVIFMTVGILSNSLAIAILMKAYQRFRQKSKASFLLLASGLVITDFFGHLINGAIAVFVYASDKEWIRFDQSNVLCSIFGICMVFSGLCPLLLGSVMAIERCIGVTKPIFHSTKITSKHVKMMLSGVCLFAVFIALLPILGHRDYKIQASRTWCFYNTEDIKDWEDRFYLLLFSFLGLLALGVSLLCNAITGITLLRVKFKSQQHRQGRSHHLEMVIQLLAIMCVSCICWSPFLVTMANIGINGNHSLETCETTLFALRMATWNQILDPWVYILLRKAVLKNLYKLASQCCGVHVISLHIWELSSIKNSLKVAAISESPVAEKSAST

[7] = target: T4, Prostaglandin E2 receptor EP1 subtype (Homo sapiens, UniProt P34995); assay: Displacement of radioligand from human EP1 receptor
T4 sequence (P34995 whole entry): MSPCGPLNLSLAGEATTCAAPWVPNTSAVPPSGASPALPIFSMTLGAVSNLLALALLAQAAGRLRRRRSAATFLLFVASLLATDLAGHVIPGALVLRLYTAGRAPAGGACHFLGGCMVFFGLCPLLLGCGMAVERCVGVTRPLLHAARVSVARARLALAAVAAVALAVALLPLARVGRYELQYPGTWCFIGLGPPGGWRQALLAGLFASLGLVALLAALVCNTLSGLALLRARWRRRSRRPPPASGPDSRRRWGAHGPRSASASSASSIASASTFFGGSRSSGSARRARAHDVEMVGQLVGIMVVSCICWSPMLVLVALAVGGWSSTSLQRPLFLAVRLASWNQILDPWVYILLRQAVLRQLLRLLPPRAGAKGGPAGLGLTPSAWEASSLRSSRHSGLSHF

[8] = target: Prostaglandin D2 receptor (Homo sapiens) (UniProt Q13258); assay: Displacement of radioligand from human DP receptor
Sequence of Prostaglandin D2 receptor (Homo sapiens) (Q13258 whole entry, looked up): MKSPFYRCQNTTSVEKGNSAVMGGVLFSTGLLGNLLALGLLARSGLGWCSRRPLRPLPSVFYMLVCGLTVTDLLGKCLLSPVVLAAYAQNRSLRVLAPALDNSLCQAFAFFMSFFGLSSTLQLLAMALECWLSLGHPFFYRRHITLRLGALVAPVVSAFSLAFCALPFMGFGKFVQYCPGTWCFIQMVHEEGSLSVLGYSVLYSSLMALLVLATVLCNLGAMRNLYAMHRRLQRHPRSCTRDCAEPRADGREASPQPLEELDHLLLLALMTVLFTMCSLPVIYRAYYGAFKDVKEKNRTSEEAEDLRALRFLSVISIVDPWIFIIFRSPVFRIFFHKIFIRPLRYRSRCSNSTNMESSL

[9] = target: T5, Prostaglandin E2 receptor EP3 subtype (Rattus norvegicus, UniProt P34980); assay: Inhibition of rat EP3 receptor
T5 sequence (P34980 whole entry): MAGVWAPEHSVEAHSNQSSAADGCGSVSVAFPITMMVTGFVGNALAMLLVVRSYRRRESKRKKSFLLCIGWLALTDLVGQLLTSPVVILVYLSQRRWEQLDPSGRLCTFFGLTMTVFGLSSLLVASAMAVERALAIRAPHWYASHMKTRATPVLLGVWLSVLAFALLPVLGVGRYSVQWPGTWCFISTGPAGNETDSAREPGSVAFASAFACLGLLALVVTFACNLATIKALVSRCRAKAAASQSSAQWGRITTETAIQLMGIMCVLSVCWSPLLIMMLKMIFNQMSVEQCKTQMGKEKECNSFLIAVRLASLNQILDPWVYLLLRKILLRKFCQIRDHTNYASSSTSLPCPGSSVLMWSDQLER

[10] = target: Prostaglandin E2 receptor EP4 subtype (Homo sapiens, UniProt P35408); assay: Displacement of radioligand from human EP4 receptor
Sequence of Prostaglandin E2 receptor EP4 subtype (P35408 whole entry): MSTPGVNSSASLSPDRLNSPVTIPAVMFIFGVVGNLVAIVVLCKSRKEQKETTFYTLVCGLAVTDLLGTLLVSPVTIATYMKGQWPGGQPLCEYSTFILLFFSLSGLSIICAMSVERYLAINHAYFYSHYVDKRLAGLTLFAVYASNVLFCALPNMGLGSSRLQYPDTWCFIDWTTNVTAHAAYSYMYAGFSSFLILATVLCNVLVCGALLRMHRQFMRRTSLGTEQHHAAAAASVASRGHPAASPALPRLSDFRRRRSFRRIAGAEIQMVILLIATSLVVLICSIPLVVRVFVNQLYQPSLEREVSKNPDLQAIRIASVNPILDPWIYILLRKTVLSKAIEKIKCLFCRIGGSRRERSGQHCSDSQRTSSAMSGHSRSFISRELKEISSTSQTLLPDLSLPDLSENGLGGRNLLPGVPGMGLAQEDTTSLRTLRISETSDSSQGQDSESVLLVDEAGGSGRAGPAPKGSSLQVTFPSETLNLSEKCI

[11] = target: T6, Cytochrome P450 1A2 (Homo sapiens, UniProt P05177); assay: Inhibition of CYP1A2; format: ADME
T6 sequence (P05177 whole entry): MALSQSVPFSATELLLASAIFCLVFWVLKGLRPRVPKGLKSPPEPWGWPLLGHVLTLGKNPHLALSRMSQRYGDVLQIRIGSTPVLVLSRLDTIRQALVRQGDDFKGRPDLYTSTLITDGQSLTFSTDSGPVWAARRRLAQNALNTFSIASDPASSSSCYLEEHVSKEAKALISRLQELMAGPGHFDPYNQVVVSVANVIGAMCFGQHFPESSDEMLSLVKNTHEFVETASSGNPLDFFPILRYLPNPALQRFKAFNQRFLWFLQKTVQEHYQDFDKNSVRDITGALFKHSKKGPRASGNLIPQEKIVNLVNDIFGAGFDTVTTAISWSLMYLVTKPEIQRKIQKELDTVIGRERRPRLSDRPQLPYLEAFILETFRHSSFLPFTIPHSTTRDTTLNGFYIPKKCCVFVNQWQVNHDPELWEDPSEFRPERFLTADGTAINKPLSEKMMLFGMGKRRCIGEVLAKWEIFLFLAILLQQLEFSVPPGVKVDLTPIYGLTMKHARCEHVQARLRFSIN

SMILES: CCc1cccc(NC(=O)Nc2cccn(Cc3ccccc3Cl)c2=O)c1
- Ki [1]: > 10 µM
- Ki [2]: > 10 µM
- Ki [3]: > 100 µM
- Ki [4]: > 100 µM
- Ki [5]: 0.0501 µM
- Ki [6]: > 10 µM
- Ki [7]: > 10 µM
- pKi [8]: < 5
- Ki [9]: 0.158 µM
- Ki [10]: > 10 µM
- Ki [11]: 2 µM
